# Test results reported in ChEMBL document CHEMBL3576785, “Differential Targeting of Human Topoisomerase II Isoforms with Small Molecules” (J Med Chem, 2015).
# Active and inactive are the calls of the source. The rule behind the calls is not given here.
# Legend:
# [1] = Cytotoxicity against wild type human NALM6 cells assessed as growth inhibition after 5 days by XTT assay; type: functional, cell-based; details: NALM-6, 120 h
# In short: (§1)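 Growth inhibition in Nalm-6 wild-type, TOP2A+/- and TOP2B-/- lines. IC50 values are means ±SD of 3 replicate experiments.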
# [2] = system: NALM-6; test: Selectivity ratio of IC50 for human NALM6 cells expressing 50% TOP2A to IC50 for wild type human NALM6 cells; type: functional
# [3] = system: NALM-6; test: Selectivity ratio of IC50 for TOP2B double knockout human NALM6 cells to IC50 for wild type human NALM6 cells; type: functional
# [4] = target: DNA topoisomerase 2-beta (Homo sapiens) (UniProt Q02880); test: Activity of TOP2B in human K562 cells assessed as poisoning activity at 100 uM after 1 hr by TARDIS assay; type: cell-based
# DNA topoisomerase 2-beta (Homo sapiens), sequence (Q02880 whole entry, canonical isoform): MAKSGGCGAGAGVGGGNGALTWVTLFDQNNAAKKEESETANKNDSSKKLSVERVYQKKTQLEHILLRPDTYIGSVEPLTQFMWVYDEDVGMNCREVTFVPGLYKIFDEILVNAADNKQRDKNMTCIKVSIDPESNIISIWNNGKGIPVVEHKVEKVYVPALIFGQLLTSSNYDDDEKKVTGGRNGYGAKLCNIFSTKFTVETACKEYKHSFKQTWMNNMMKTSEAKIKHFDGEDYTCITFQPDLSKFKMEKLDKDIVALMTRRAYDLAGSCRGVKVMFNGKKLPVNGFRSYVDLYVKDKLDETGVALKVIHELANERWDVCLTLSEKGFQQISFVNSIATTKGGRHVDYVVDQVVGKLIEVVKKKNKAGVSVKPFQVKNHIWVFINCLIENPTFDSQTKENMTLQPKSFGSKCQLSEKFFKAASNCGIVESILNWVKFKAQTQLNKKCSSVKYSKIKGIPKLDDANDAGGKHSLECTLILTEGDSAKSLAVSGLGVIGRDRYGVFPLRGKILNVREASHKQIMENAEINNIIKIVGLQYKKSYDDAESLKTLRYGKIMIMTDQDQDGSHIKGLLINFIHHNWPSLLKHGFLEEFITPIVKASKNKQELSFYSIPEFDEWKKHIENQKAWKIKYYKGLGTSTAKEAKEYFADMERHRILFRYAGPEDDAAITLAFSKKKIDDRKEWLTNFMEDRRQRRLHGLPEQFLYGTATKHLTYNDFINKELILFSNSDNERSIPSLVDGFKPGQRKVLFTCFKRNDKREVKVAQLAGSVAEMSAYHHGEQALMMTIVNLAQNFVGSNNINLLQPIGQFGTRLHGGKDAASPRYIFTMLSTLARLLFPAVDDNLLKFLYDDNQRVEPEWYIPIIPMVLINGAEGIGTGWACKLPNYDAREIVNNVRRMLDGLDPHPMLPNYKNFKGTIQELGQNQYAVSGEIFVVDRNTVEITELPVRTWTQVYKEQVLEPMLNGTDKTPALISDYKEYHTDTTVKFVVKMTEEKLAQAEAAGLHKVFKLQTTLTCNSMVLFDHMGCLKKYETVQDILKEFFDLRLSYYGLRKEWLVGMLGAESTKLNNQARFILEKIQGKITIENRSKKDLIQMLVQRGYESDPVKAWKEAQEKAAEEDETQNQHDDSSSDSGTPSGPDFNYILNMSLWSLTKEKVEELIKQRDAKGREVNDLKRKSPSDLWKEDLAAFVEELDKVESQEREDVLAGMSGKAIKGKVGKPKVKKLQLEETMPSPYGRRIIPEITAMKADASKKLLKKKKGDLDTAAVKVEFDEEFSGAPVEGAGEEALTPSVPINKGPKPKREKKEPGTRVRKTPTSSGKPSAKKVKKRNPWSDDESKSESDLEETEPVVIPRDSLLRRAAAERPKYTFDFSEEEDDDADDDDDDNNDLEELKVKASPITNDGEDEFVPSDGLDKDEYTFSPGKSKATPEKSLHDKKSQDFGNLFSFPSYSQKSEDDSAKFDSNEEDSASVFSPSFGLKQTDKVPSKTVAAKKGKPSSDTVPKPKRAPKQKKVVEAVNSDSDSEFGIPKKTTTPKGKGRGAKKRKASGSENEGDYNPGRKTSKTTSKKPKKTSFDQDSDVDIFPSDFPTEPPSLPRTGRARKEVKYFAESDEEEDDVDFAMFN
# In short: (§2)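 TARDIS (trapped in agarose DNA immunostaining) in K562 cells, which express both isoforms at similar levels. Cells given 100 µM analogue, DMSO as vehicle control. Drug-stabilised TOP2–DNA complexes detected with isoform-specific immunofluorescence, TOP2A or TOP2B. Fluorescence quantified and normalised to VP-16-treated cells. Single-dose screen, followed by dose–response.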
# [5] = Cytotoxicity against TOP2B double knockout human NALM6 cells assessed as growth inhibition after 5 days by XTT assay; type: functional, cell-based; details: NALM-6, 120 h; in short: as §1
# [6] = Cytotoxicity against human NALM6 cells expressing 50% TOP2A assessed as growth inhibition after 5 days by XTT assay; type: functional, cell-based; details: NALM-6, 120 h; in short: as §1
# [7] = target: DNA topoisomerase 2-alpha (Homo sapiens) (UniProt P11388); test: Activity of TOP2A in human K562 cells assessed as poisoning activity at 100 uM after 1 hr by TARDIS assay; type: cell-based; in short: as §2
# DNA topoisomerase 2-alpha (Homo sapiens), sequence (P11388 whole entry): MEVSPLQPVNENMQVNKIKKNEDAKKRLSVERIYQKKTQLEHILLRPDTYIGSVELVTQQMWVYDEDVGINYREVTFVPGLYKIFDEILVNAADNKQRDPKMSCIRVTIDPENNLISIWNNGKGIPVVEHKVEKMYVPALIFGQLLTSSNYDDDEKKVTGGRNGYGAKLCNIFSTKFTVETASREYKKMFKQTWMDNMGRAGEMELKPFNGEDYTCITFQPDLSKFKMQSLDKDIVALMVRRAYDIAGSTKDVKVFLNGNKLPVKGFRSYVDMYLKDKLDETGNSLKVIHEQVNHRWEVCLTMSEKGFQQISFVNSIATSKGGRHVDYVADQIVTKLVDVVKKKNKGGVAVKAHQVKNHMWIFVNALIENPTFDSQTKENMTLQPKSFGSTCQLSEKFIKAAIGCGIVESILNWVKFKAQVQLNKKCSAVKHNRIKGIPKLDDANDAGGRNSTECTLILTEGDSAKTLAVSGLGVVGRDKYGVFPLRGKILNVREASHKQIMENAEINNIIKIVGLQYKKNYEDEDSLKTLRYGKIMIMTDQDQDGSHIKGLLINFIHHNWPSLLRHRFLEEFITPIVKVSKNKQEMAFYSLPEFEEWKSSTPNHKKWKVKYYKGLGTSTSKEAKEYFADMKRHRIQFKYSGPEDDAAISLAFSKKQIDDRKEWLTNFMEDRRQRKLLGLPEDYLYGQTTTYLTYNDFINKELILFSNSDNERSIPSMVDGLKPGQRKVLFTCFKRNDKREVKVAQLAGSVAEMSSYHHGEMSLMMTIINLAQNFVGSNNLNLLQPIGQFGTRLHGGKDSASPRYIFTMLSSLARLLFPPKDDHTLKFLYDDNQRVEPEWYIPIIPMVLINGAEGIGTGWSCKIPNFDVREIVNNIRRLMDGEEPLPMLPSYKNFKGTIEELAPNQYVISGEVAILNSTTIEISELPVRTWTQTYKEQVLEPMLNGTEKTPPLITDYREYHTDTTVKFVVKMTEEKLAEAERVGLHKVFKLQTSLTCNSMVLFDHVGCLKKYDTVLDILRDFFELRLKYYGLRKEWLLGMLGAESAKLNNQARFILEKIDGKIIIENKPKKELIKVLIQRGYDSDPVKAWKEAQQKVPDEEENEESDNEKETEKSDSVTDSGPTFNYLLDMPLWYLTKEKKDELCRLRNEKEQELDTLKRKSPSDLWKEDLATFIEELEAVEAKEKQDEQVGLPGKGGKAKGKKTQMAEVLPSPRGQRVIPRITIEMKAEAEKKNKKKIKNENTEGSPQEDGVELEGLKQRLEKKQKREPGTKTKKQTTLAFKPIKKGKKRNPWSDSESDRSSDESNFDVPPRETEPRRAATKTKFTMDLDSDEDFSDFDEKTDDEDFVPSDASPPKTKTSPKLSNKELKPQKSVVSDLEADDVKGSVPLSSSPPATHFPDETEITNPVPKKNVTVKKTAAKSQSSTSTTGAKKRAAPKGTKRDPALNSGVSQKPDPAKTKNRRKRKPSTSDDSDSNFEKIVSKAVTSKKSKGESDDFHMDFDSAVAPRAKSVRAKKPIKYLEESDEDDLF
# [8] = system: K562; test: Activity of TOP2 in human K562 cells assessed as poisoning activity by measuring phosphorylation of gamma-H2AX at Ser139 at 100 uM after 1 hr by DAPI staining-based epifluorescence microscopic analysis; type: cell-based
# In short: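 K562 cells (human leukaemia, similar expression of both TOP2 isoforms) exposed to 100 µM analogue, DMSO as vehicle control. γ-H2AX (phospho-Ser139 H2AX) detected by immunofluorescence microscopy with nuclear counterstain. Signal quantified in γ-H2AX-positive cells and normalised to VP-16-treated cells.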
compound,measurement,setting,value
COc1cc([C@@H]2c3cc4c(cc3[C@@H](n3cc(CN(C)C)nn3)[C@H]3COC(=O)[C@H]23)OCO4)cc(OC)c1O,IC50,[1],620 nM
same,Ratio IC50,[2],1.4
same,Ratio IC50,[3],2.1
same,Activity,[4],Active
same,IC50,[5],1320 nM
same,IC50,[6],850 nM
same,Activity,[7],Active
same,Activity,[8],Active
COc1cc([C@@H]2c3cc4c(cc3[C@@H](OCc3cn(Cc5ccc(C(=O)O)cc5)nn3)[C@H]3COC(=O)[C@H]23)OCO4)cc(OC)c1OC,IC50,[1],> 10000 nM
same,Activity,[8],Active
COc1cc([C@@H]2c3cc4c(cc3[C@@H](O[C@@H]3O[C@@H]5CO[C@@H](C)O[C@H]5[C@H](O)[C@H]3O)[C@H]3COC(=O)[C@H]23)OCO4)cc(OC)c1O [ETOPOSIDE],IC50,[1],134 nM
same,Ratio IC50,[2],1.7
same,Ratio IC50,[3],1.4
same,Activity,[4],Active
same,IC50,[5],182 nM
same,IC50,[6],234 nM
same,Activity,[7],Active
same,Activity,[8],Active
COC(=O)CCCCCn1cc(CO[C@@H]2c3cc4c(cc3[C@@H](c3cc(OC)c(O)c(OC)c3)[C@H]3C(=O)OC[C@@H]32)OCO4)nn1,IC50,[1],3900 nM
same,Activity,[4],Active
same,Activity,[7],Active
same,Activity,[8],Active
COc1cc([C@@H]2c3cc4c(cc3[C@@H](OCc3cn(-c5ccc(O)cc5)nn3)[C@H]3COC(=O)[C@H]23)OCO4)cc(OC)c1O,IC50,[1],3400 nM
same,Ratio IC50,[2],1
same,Ratio IC50,[3],0.6
same,Activity,[4],Active
same,IC50,[5],1920 nM
same,IC50,[6],3500 nM
same,Activity,[7],Active
same,Activity,[8],Active
COc1cc([C@@H]2c3cc4c(cc3[C@@H](OCc3cn(CCCN(C)C)nn3)[C@H]3COC(=O)[C@H]23)OCO4)cc(OC)c1O,IC50,[1],1200 nM
same,Ratio IC50,[2],1.6
same,Ratio IC50,[3],2
same,Activity,[4],Active
same,IC50,[5],2360 nM
same,IC50,[6],1900 nM
same,Activity,[7],Active
same,Activity,[8],Active
